# Source: PubChem BioAssay
# RGS7-Gao – RGS7-Galphao binding modulators, primary screen, biochemical, multiplexed bead flow cytometry; actives lie on both sides; binding response (% of control), % at 10 µM; 220,000 tested, 0.35% active; Guanine nucleotide-binding protein G(o) subunit alpha (Homo sapiens), P09471; in the data active = binding response below about 49% or above about 150%; inconclusive = no clear call, values can overlap the other calls; inactive = in between;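 also: fluorescent Galphao held in activated GDP-AlF4 state binding bead-coupled RGS7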
# Target sequence (P09471 whole entry, looked up): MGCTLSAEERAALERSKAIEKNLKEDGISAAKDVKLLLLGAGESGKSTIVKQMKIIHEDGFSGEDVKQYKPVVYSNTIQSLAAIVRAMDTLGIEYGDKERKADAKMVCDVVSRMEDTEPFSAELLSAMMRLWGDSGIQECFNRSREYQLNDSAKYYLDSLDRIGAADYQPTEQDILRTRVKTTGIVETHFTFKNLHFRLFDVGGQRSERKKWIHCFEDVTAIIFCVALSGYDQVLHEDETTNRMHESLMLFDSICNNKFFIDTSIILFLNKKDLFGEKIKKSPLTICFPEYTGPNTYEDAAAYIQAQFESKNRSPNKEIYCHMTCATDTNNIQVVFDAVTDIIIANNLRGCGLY
# ABCG2 block – ABCG2 efflux pump inhibitors, primary screen, multiplex with ABCB1, IgMXP3 cells, flow cytometry. JC-1 efflux. inhibition, % at 6.6 µM. AID 1325, 2008. 190,000 tested, 0.1% active;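 active = inhibition above 80%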;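 also: 0% = DMSO and 100% = nicardipine control wells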
#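 Times: 10 min at 25 °C | Test system: Two drug-resistant human cell lines, ABCG2 and ABCB1 | Quantity: 3 million cells/mL final, two lines in 1:1 ratio | Signal: Flow cytometry, 530 nm JC-1 signal | Dosing: Compound at 6.6 µM | Controls: Nicardipine and DMSO wells | Reagent: JC-1 as fluorescent efflux pump substrate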
# RGS16-Gao – modulators of RGS16 binding to Galphao, primary screen, biochemical, human proteins, multiplexed bead flow cytometry; AID 1441, 2008; Regulator of G-protein signaling 16 (Homo sapiens) + Guanine nucleotide-binding protein …; bead-based flow cytometry RGS16-Galphao binding, fluorescence; actives lie on both sides; 220,000 tested, 0.38% active; binding response (% of control), % at 10 µM;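 also: Galphao activated by GDP with aluminum fluoride before binding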
# RGS4-Gao reg – modulators of RGS4 binding to Galphao, primary screen, biochemical, multiplexed bead flow cytometry | Guanine nucleotide-binding protein G(o) subunit alpha (Homo sapiens), P09471 | actives lie on both sides | binding response (% of control), % at 10 µM | 220,000 tested, 0.33% active | AID 1415, 2008; in the data active = binding response below about 49% or above about 150%; inactive = in between;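 also: fluorescent Galphao activated with aluminum fluoride binding bead-coupled RGS4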
# RGS8-Gao – RGS8-Galphao binding modulators, primary screen, biochemical, multiplexed bead flow cytometry. actives lie on both sides. Guanine nucleotide-binding protein G(o) subunit alpha (Homo sapiens), P09471. AID 1423, 2008. 220,000 tested, 0.34% active. response (percent of control binding), % at 10 µM; in the data active = response below about 60% or above about 140%; inactive = in between;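 also: Galphao activated as the GDP aluminium fluoride complex binding bead-coupled RGS8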
# ABCB1 inh – ABCB1 efflux pump inhibitors, primary screen, cell-based, multiplex, flow cytometry, ABCG2 counter-screen; 190,000 tested, 0.067% active; AID 1326, 2008; CCRF-Adr cells, JC-1 efflux; inhibition, % at 6.6 µM; in the data active = inhibition above about 40%;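 also: 0% = vehicle and 100% = reference inhibitor; higher value means more JC-1 retained so stronger ABCB1 efflux block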
# RGS4-Gao HTS – modulators of RGS–Galpha-o binding, primary screen, biochemical, multiplexed beads, flow cytometry, RGS4/7/8/16/19 | shares compounds with RGS16-Gao | RGS4–Galpha-o binding response, % at 10 µM | multiplexed bead flow cytometry | 1,600 tested, 99% active;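 also: fluorescently labeled Galpha-o bound to GDP with aluminium fluoride binding biotinylated RGS beads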
# Target sequence (P09471 whole entry, looked up): as above
# Target sequence (P49798 whole entry, looked up): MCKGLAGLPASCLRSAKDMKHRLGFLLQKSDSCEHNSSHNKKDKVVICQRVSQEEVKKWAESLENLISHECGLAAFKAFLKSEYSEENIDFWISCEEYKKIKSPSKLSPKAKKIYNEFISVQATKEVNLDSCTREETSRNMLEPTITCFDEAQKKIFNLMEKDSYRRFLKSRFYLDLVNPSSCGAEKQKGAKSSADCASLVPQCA
# Avidin counter – disruption of biotin probe capture by avidin, counter-screen for RGS protein interaction modulators, biochemical, flow cytometry, bead-based. shares compounds with RGS16-Gao. streptavidin beads, fluorescein-biotin binding. inhibition, % at 10 µM. 1,700 tested, under 10 active. AID 1783, 2009;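 active = inhibition above 50%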;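 also: median green fluorescence of gated singlet beads compared with DMSO control wells; 0% = DMSO wells and 100% = complete loss of bead fluorescence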
# RGS8-Gao single – RGS8-Galphao binding modulators, confirmation, biochemical, multiplexed bead flow cytometry, single concentration; shares compounds with RGS16-Gao; bead-based flow cytometry RGS8-Galphao binding, fluorescence; actives lie on both sides; binding response (% of control), % at 10 µM; 1,700 tested, 3% active; in the data active = binding response below about 72% or above about 130%; inactive = in between;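 also: Galphao activated as GDP AlF4 complex before binding bead RGS8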
# RGS7-Gao single – RGS7-Galphao binding modulators, confirmation, biochemical, multiplexed bead flow cytometry, single concentration | shares compounds with RGS16-Gao | bead-based flow cytometry RGS7-Galphao binding; actives lie on both sides | response (percent of control binding), % at 10 µM | 1,700 tested, 7.8% active | AID 1837, 2009; in the data active = response below about 75% or above about 130%; inactive = in between;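 also: fluorescent Galphao activated with GDP and aluminum fluoride binding bead-coupled RGS7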
# RGS16-Gao single – modulators of RGS16-Galphao protein binding, confirmation, biochemical, single concentration, multiplexed bead flow cytometry | shares compounds with RGS16-Gao | bead-based flow cytometry; actives lie on both sides | response (% of control binding), % at 10 µM | 1,700 tested, 4% active; in the data active = response below about 74% or above about 130%; inactive = in between;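 also: Galphao activated as the GDP aluminium fluoride complex binding bead-coupled RGS16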
# RGS4-Gao single – modulators of RGS4-Galphao protein binding, confirmation, biochemical, single concentration, multiplexed bead flow cytometry; shares compounds with RGS16-Gao; actives lie on both sides; binding response (% of control), % at 10 µM; 1,700 tested, 4% active; AID 1840, 2009; in the data active = binding response below about 74% or above about 130%; inactive = in between
# RGS19-Gao single – regulators of RGS19-Galphao binding, confirmation, biochemical, single point, multiplexed bead flow cytometry; bead-based flow cytometry RGS19-Galphao binding; actives lie on both sides; shares compounds with RGS16-Gao; 1,700 tested, 5% active; response (percent of control binding), % at 10 µM; in the data active = response below about 50% or above about 160%; inactive = in between;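 also: 100% = no compound control and 0% = blank background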
# * = called active by the depositor; ? = inconclusive; . = not tested or not shown; [ ] = another dose, or the depositor's remark. Compounds with a hit are over-represented: about 0.83% of the library has one in this group of screens. Unless noted, no rule for the calls is given here.
SMILES,RGS7-Gao,ABCG2 block,RGS16-Gao,RGS4-Gao reg,RGS8-Gao,ABCB1 inh,RGS4-Gao HTS,Avidin counter,RGS8-Gao single,RGS7-Gao single,RGS16-Gao single,RGS4-Gao single,RGS19-Gao single
CSc1nnc(NC(=O)c2ccc(C)c(S(=O)(=O)N3CCOCC3)c2)s1,14*,5,9.3*,18*,12*,0,.,2,102,104,104,106,103
O=C(NC(Cc1ccc2c(c1)OCO2)C(=O)NC(Cc1ccccc1)C(=O)O)c1ccccc1 (stereo not given),102,1,103,102,101,0,.,.,.,.,.,.,.
Cc1ccc(Cl)cc1NC(=O)COC(=O)C12CC3CC(CC(C3)C1)C2,94,7,86,89,95,2,.,.,.,.,.,.,.
CC(=O)Nc1ccc(OC(=O)c2cc3cc(Br)cc(Br)c3oc2=O)cc1,81,-3,19*,91,80,-1,91*,-2,100,88,96,92,96
CC1(C)CC(=O)C2=C(C1)Nc1ccccc1NC2c1cccnc1 (stereo not given),115,-1,198,115,133,0,.,.,.,.,.,.,.
Cc1cccc(C(=O)NNC(=O)C2CCCO2)c1 (stereo not given),14*,0,1.0*,21*,12*,0,.,1,120,137*[activator],124,132*[activator],135
O=C(CCC(=O)OCc1ccc(Cl)cc1)Nc1cccc([N+](=O)[O-])c1,46*,1,44,51,58*,0,51*,.,.,.,.,.,.
COc1cccc(Nc2nnc(SCC(=O)N(CC(C)C)CC(C)C)s2)c1,97,5,98,98,100,1,.,.,.,.,.,.,.
O=C(O)c1cn(-c2ccccc2)nc1-c1cccnc1,98,3,100,98,100,1,.,.,.,.,.,.,.
CCOC(=O)c1cccc(P(C)(C)=O)c1,103,0,104,103,99,0,.,.,.,.,.,.,.
Cn1c(Cc2ccc3c(c2)OCO3)nnc1SCC(=O)N1CCc2ccccc2C1,100,3,104,100,103,1,.,.,.,.,.,.,.
Cc1ccc(CC(=O)O/N=C(\N)Cc2ccc([N+](=O)[O-])cc2)cc1,88,13,17*,92,78,0,92*,.,.,.,.,.,.
CN(C)c1ncc(C2=C(Cl)C(=O)C(N3CCCC3)=C(Cl)C2=O)s1,41*,-1,30,67,47*,0,67*,-4,41*,22*,35*,72*,-9.7*
CCC(=O)N1CCN(c2ccc(Cl)cc2NC(=O)c2ccc3c(c2)OCCO3)CC1,2.0*,23,-0.4*,0.4*,6.1*,10,.,2,100,96,99,99,98
CC1CCCCN1C(=S)NCCc1ccccc1 (stereo not given),100,2,98,100,102,1,.,.,.,.,.,.,.
CCC(=O)N(Cc1ccco1)Cc1cc2cccc(C)c2n2nnnc12,95,7,95,99,100,1,.,.,.,.,.,.,.
O=C(N=Nc1c(O)[nH]c2ccc(Br)cc12)c1cc(-c2cccc3ccccc23)n[nH]1,83,-11,8.3*,89,67,-2,89*,-1,93,90,98,96,123
Cc1cc2c(cc1C)-c1nnc(-c3ccc4ccccc4n3)n1C(C)(C)C2,94,3,95,93,95,1,.,.,.,.,.,.,.
CO/N=C/C(=N\Nc1ccc(OC)cc1)C(=O)c1ccc(F)cc1,35*,5,37,40*,45*,0,.,2,101,94,102,98,81
Cc1ccc2oc(-c3cccc(NC(=O)C4CCCO4)c3)nc2c1 (stereo not given),102,16,100,102,102,1,.,.,.,.,.,.,.
CCCCc1c(C)nc2ccc(C(=O)OCC)cc2c1Cl,98,1,100,101,99,0,.,.,.,.,.,.,.
O=C1c2ccccc2NC(c2cccc(F)c2)N1Cc1ccco1 (stereo not given),31*,0,53,43*,51*,0,.,-1,100,103,100,101,102
Cc1cc(CNC(=O)Cc2ccc(F)cc2)c2ccccc2n1,98,6,98,100,100,1,.,.,.,.,.,.,.
OC(c1ccc(Cl)cc1)C(O)c1nc2ccccc2[nH]1 (stereo not given),109,1,303,121,141*[activator],0,121*,.,.,.,.,.,.
Cc1cc(Cl)ccc1NC(=S)NCc1cccs1,101,18,101,102,100,1,.,.,.,.,.,.,.
O=C(CCl)Nc1cc(S(=O)(=O)N2CCOCC2)ccc1N1CCOCC1,?,4,96,96,96,1,.,.,.,.,.,.,.
